Legend:
[1] = Plasma pharmacokinetics; type: in vivo; conditions: SD rats plasma, intraperitoneal, free group received DAS + ROZ
Summary of the method: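 Female SD rats (5 per group) got an intraperitoneal dose of either the free two-drug combination or the micelle formulation, at 5 mg/kg of the kinase inhibitor. Blood (0.3 mL) was taken from 0 min to 24 h and spun at 4000 rpm for 10 min. Plasma (100 µL) was mixed with methanol (300 µL) plus diclofenac sodium internal standard, spun, and analysed by HPLC. Parameters were derived from the concentration–time data.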

[2] = tested on: MCF-7 cells; test: In vitro cytotoxicity, MTT assay; type: cell-based, Human; conditions: for IC50: Homo sapiens
[3] = tested on: MDA-MB-231 cells; test: In vitro cytotoxicity, MTT assay; type: cell-based, Human; conditions: for IC50: Homo sapiens
[4] = tested on: MDA-MB-231 cells; test: Transwell migration experiment; type: cell-based, Human; conditions: 24 h treatment
[5] = tested on: MCF-7 cells; test: Transwell migration experiment; type: cell-based, Human; conditions: 24 h treatment

| AUC0-∞ of DAS ([1]; DAS 5 mg/kg) | AUC0–24 of DAS ([1]; DAS 5 mg/kg) | Compound | IC50 ([2]; MCF7, 24 h) | IC50 ([2]; MCF7, 48 h) | IC50 ([3]; MDA-MB-231, 24 h) | IC50 ([3]; MDA-MB-231, 48 h) | AUC0–24 of ROZ ([1]; DAS dose 5 mg/kg) | AUC0–∞ of ROZ ([1]; DAS dose 5 mg/kg) | number of cells penetrating the membrane (migration) [4] | number of cells penetrating the membrane (migration) [5] | cell survival rate ([2]; MCF-7 cells, 24 h incubation) | cell survival rate ([3]; MDA-MB-231 cells, 24 h incubation) |
| --- | --- | --- | --- | --- | --- | --- | --- | --- | --- | --- | --- | --- |
| 2380 ± 1120 ng·h/mL | 2260 ± 930 ng·h/mL | Cc1nc(Nc2ncc(C(=O)Nc3c(C)cccc3Cl)s2)cc(N2CCN(CCO)CC2)n1 [DAS, Dasatinib] | 52 ± 6.83 µM | 31.2 ± 2.8 µM | 73.6 ± 3.8 µM | 64.7 ± 2.63 µM | – | – | – | – | – | – |
| – | – | CN(CCOc1ccc(CC2SC(=O)NC2=O)cc1)c1ccccn1 (centres unmarked) [ROZ, rosiglitazone] | – | 102 ± 6.2 µM | – | 259 ± 27.5 µM | 41060 ± 10850 ng·h/mL | 41340 ± 10680 ng·h/mL | significantly reduced | significantly reduced | higher than 90% | higher than 90% |
